Data from ChEMBL document CHEMBL1777748 (Bioorg Med Chem Lett, 2011).
pIC50: −log10 of the molar value. Calls of active or inactive are those of the source. The rule behind the calls is not given here.

How the values were obtained:
[1] = molecular target: T1, Prostaglandin D2 receptor 2 (Homo sapiens, UniProt Q9Y5Y4); assay: Displacement of [3H]-PGD2 from CRTh2 receptor by scintillation proximity assay
T1 sequence (Q9Y5Y4 whole entry): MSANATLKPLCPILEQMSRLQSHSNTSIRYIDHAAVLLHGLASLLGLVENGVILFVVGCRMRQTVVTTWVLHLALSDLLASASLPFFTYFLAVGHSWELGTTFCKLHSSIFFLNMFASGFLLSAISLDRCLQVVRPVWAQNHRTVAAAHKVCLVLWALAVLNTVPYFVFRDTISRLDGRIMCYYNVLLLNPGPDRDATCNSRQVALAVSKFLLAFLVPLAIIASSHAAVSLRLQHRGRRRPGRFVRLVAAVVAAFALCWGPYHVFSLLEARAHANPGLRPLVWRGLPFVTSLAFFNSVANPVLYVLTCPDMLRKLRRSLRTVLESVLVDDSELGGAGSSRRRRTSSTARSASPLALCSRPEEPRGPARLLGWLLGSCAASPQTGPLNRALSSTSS

[2] = Lipophilicity, log D of the compound at pH 7.4; settings: buffer
[3] = Intrinsic clearance in rat hepatocytes assessed per 1 x 10^6 cells
[4] = Intrinsic clearance in human liver microsomes
[5] = molecular target: T2, Prostaglandin D2 receptor 2 (Homo sapiens) (UniProt Q9Y5Y4); assay: Partial agonist activity at human CRTh2 receptor expressed in HEK cells assessed as stimulation of calcium flux; assay type: functional, cell-based; settings: HEK293
T2 sequence (whole entry): T1 sequence (Q9Y5Y4 whole entry)

[6] = molecular target: T1, Prostaglandin D2 receptor 2; assay: Antagonist activity at human CRTh2 receptor expressed in HEK cells assessed as inhibition of PGD2-induced calcium flux; assay type: functional, cell-based, HEK293
Procedure, shortened: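 PGD2-driven Ca2+ flux in HEK cells transfected with human CRTh2, read as antagonism of the response.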

[7] = molecular target: T2, Prostaglandin D2 receptor 2 (Homo sapiens); settings: HEK293, 10 uM
[8] = molecular target: T2, Prostaglandin D2 receptor 2 (Homo sapiens); assay: Displacement of [3H]-PGD2 from CRTh2 receptor at 10 uM by scintillation proximity assay
Procedure, shortened: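 Scintillation proximity binding with [3H]-PGD2 as radioligand; reported values are means of more than 2 measurements.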

Compound	pIC50 [1]	hepatocyte CLint [3] [µL/min/1e6 cells]	microsomal CLint ([4]; liver microsomes) [µL/min/mg]	other results
CCC(Oc1ccc(C(F)(F)F)cc1-c1ccc(S(=O)(=O)CC)cc1C)C(=O)O (centres undefined)	6.75	–	–	logD [2]: 0.3
CCS(=O)(=O)c1ccc(-c2cc(Cl)ccc2OCC(=O)O)c(F)c1	8.10	4	–	microsomal CLint ([4]; microsomes): < 3 µL/min/mg
O=C(O)COc1ccc(Cl)cc1-c1ccccc1	6.60	–	–	–
CCN(CC)S(=O)(=O)c1ccc(-c2cc(C(F)(F)F)ccc2OCC(=O)O)cc1	8.89	18	9	logD [2]: 0.7
C[C@@H](Oc1ccc(C(F)(F)F)cc1-c1cccc(C#N)c1)C(=O)O	9.22	< 5	< 3	–
O=C(O)COc1ccc(C(F)(F)F)cc1-c1ccc2c(c1)CCS2(=O)=O	6.90	13	6	–
CCS(=O)(=O)c1ccc(-c2cc(Cl)ccc2OCC(=O)O)c(Cl)c1	8.82	< 3	7	–
CS(=O)(=O)c1ccc(OCC(=O)O)c(-c2ccccc2)c1	6.27	6	< 3	Activity [5]: Active
CCS(=O)(=O)c1ccc(-c2cc(C(F)(F)F)ccc2O[C@@H](C)C(=O)O)c(C)c1	6.45	10	–	–
CCCCOc1ccccc1-c1cc(C(F)(F)F)ccc1OCC(=O)O	8.00	9	6	–
CCS(=O)(=O)c1ccc(-c2cc(C(F)(F)F)ccc2OC(C)(C)C(=O)O)c(C)c1	5.40	–	–	–
N#Cc1ccc(OCC(=O)O)c(-c2ccccc2)c1	6.45	< 3	6	pIC50 [6]: 6.60
Cc1ccc(OCC(=O)O)c(-c2ccccc2)c1	6.10	< 3	12	pIC50 [6]: 6.15
Cc1ccc(C#N)cc1-c1cc(C(F)(F)F)ccc1OCC(=O)O	9.70	< 3	–	logD [2]: 0.2; microsomal CLint ([4]; microsomes): < 3 µL/min/mg
CCS(=O)(=O)c1ccc(-c2cc(C(F)(F)F)ccc2OCC(=O)O)c(Cl)c1	9.52	< 5	< 3	–
CCS(=O)(=O)c1cccc(-c2cc(C(F)(F)F)ccc2OCC(=O)O)c1	7.25	< 3	12	–
CS(=O)(=O)c1ccc(-c2cc(Cl)ccc2OCC(=O)O)c(Cl)c1	9.22	5	10	–
CN(c1ccc(-c2cc(C(F)(F)F)ccc2OCC(=O)O)cc1)S(C)(=O)=O	9.10	< 3	13	–
Cc1cc(N(C)S(C)(=O)=O)ccc1-c1cc(C(F)(F)F)ccc1OCC(=O)O	9.40	< 3	< 3	–
Nc1ccc(OCC(=O)O)c(-c2ccccc2)c1	5.05	64	< 3	inhibition [7]: 17%
CN(c1ccc(-c2cc(F)ccc2OCC(=O)O)c(Cl)c1)S(C)(=O)=O	8.66	–	–	–
N#Cc1ccc(-c2cc(C(F)(F)F)ccc2OCC(=O)O)cc1	6.90	–	–	–

Compound	pIC50 [1]	hepatocyte CLint [3] [µL/min/1e6 cells]	microsomal CLint ([4]; liver microsomes) [µL/min/mg]	other results
CCS(=O)(=O)c1ccc(-c2cc(C(F)(F)F)ccc2OCC(N)=O)c(C)c1	5.25	29	< 3	logD [2]: 2.8
CN(c1ccc(-c2cc(C(F)(F)F)ccc2OCC(=O)O)c(Cl)c1)S(C)(=O)=O	10.00	–	–	–
CCS(=O)(=O)c1ccc(-c2cc(Cl)ccc2OCC(=O)O)c(C(F)(F)F)c1	6.53	–	–	–
CCS(=O)(=O)c1ccc(-c2cc(C(F)(F)F)ccc2OCc2nnn[nH]2)c(C)c1	6.05	–	–	–
O=C(O)COc1ccc(Br)cc1-c1ccccc1	6.50	7	< 3	pIC50 [6]: 6.80
N#Cc1cccc(-c2cc(C(F)(F)F)ccc2OCC(=O)O)c1	> 9.40	< 3	< 3	logD [2]: 0.1
CCS(=O)(=O)c1ccc(-c2cc(C(F)(F)F)ccc2CCC(=O)O)c(C)c1	8.60	25	< 4	–
CCS(=O)(=O)c1ccc(-c2cc(Cl)ccc2OCC(=O)O)c(C)c1	8.39	–	–	–
CCSc1ccc(-c2cc(C(F)(F)F)ccc2OCC(=O)O)cc1	8.05	–	–	–
CS(=O)(=O)c1ccc(-c2cc(C(F)(F)F)ccc2OCC(=O)O)cc1	7.44	< 3	< 3	Activity [5]: Active
O=C(O)COc1ccc([N+](=O)[O-])cc1-c1ccccc1	6.60	–	–	pIC50 [6]: 6.75
CCc1ccc(OCC(=O)O)c(-c2ccc(S(C)(=O)=O)cc2)c1	–	13	–	microsomal CLint ([4]; microsomes): < 3 µL/min/mg
O=C(O)COc1ccc(C(F)(F)F)cc1-c1ccccc1-c1ccccc1	8.70	20	–	logD [2]: 1.4; microsomal CLint ([4]; microsomes): < 3 µL/min/mg
CCS(=O)(=O)c1ccc(-c2cc(C(F)(F)F)ccc2O[C@H](C)C(=O)O)c(Cl)c1	9.22	< 3	< 3	logD [2]: 0
COc1ccc(-c2cc(C(F)(F)F)ccc2OCC(=O)O)cc1	6.60	47	12	logD [2]: 0.3
CCS(=O)(=O)c1ccc(-c2cc(Cl)ccc2OCC(=O)O)cc1	7.72	< 3	7	–
O=C(O)COc1ccc(C(F)(F)F)cc1-c1ccc(Cl)cc1	7.30	< 3	11	logD [2]: 0.9
N#Cc1ccc(F)c(-c2cc(C(F)(F)F)ccc2OCC(=O)O)c1	9.70	< 3	–	microsomal CLint ([4]; microsomes): < 4 µL/min/mg
CS(=O)(=O)c1ccc(-c2cc(C(F)(F)F)ccc2OCC(=O)O)c(Cl)c1	9.70	–	–	–
O=C(O)COc1ccccc1-c1ccccc1	–	–	–	inhibition [8]: 41%
CCS(=O)(=O)c1ccc(-c2cc(C(F)(F)F)ccc2O[C@H](C)C(=O)O)c(C)c1	8.80	23	< 3	–
O=C(O)COc1ccc(-c2nccs2)cc1-c1ccccc1	5.75	–	–	pIC50 [6]: 6.30
